The target in one test is Melanocortin receptor 4 (Mus musculus, UniProt P56450). The experiment in a line: Functional activity at the mouse melanocortin 4 receptor. The method in brief: (§1)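 HEK-293 cells stably expressing the mouse receptor (calcium phosphate transfection, G418 1 mg/mL), transfected with CRE/β-galactosidase reporter. Lysates read at OD405 with ONPG at 37 °C, normalized to protein and forskolin (10^-4 M) response. EC50 from curve fit, at least three independent experiments.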

The target of test [1] is T1, Melanocortin receptor 5 (Mus musculus, UniProt P41149). The test is described as follows: Functional activity at the mouse melanocortin 5 receptor. The method in brief:
as §1

Test [2] addresses T2, Melanocyte-stimulating hormone receptor (Mus musculus, UniProt Q01727). The experiment in a line: Functional activity at the mouse melanocortin 1 receptor. The method in brief:
as §1

In test [3] the target is T3, Melanocortin receptor 3 (Mus musculus, UniProt P33033). The test is described as follows: Functional activity at the mouse melanocortin 3 receptor. The method in brief: as §1
T3 sequence (P33033 whole entry): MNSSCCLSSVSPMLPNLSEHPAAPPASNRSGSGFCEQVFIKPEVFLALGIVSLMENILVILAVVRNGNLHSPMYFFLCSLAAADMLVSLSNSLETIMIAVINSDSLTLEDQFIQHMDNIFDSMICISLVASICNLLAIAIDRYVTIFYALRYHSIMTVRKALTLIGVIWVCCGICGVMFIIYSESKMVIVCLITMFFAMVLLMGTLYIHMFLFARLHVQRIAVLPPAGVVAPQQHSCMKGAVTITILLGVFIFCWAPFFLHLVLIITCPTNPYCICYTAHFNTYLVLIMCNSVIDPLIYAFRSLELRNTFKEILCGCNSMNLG
Test [4] concerns the target T2, Melanocyte-stimulating hormone receptor. The experiment in a line: Functional activity at the mouse melanocortin 1 receptor at 100 uM; Slight agonist.
In test [5] the target is T1, Melanocortin receptor 5. The experiment in a line: Functional activity at the mouse melanocortin 5 receptor at 100 uM; Slight agonist.
The target of test [6] is T3, Melanocortin receptor 3. The test is described as follows: Functional activity at the mouse melanocortin 3 receptor at 100 uM; Slight agonist.

Where a SMILES comes first, the peptide text is derived from it. [ ]: non-standard residue; d: D form.

Melanocortin receptor 4, sequence (P56450 whole entry): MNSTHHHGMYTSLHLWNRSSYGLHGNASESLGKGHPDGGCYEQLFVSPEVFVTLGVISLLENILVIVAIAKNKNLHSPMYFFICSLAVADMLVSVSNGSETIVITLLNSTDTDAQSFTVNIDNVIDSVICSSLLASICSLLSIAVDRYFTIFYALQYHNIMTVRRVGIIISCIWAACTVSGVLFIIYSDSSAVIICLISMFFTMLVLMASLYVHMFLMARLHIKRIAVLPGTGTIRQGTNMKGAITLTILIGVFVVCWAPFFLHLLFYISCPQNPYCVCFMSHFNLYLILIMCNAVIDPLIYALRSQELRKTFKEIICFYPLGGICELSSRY
T1 sequence (P41149 whole entry): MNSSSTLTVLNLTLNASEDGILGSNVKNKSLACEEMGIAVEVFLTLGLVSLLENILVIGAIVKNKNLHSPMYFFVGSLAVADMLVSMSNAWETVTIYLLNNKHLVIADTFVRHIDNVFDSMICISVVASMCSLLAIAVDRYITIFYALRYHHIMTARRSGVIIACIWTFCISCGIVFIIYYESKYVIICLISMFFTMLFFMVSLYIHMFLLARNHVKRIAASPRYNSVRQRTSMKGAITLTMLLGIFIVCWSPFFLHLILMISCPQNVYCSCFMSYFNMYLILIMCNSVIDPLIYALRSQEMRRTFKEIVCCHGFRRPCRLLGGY
T2 sequence (Q01727 whole entry): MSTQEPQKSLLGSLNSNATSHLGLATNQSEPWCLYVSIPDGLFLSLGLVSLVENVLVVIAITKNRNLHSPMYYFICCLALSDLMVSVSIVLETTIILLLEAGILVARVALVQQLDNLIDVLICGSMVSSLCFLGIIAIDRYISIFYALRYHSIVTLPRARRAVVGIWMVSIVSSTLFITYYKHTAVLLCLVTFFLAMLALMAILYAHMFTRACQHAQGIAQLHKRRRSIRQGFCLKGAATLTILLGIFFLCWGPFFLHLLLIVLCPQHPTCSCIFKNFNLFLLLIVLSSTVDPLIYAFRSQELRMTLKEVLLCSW

As usually defined, the EC50 is the concentration that produces a half-maximal response. Turning to `CC(=O)N[C@@H](Cc1cnc[nH]1)C(=O)N[C@H](Cc1ccccc1)C(=O)N[C@@H](CCCN=C(N)N)C(=O)N[C@@H](Cc1c[nH]c2ccccc12)C(N)=O`, the EC50 amounted to 10.2 nM on Melanocortin receptor 4 and 3.46 nM on Melanocortin receptor 5 [1].
Turning to `CCCC[C@H](NC(C)=O)C(=O)N[C@@H](CCC(=O)O)C(=O)N[C@@H](Cc1c[nH]cn1)C(=O)N[C@H](Cc1ccccc1)C(=O)N[C@@H](CCCN=C(N)N)C(=O)N[C@@H](Cc1c[nH]c2ccccc12)C(=O)NCC(N)=O`, the EC50 was determined as 0.045 nM in test [2], 0.39 nM at Melanocortin receptor 3 [3], 0.94 nM at Melanocortin receptor 4 and 0.59 nM at Melanocortin receptor 5 [1].
As for `CCCC[C@H](NC(C)=O)C(=O)N[C@@H](CCC(=O)O)C(=O)N[C@@H](Cc1c[nH]cn1)C(=O)N[C@H](Cc1ccccc1)C(=O)N[C@@H](CCCN=C(N)N)C(=O)N[C@@H](Cc1c[nH]c2ccccc12)C(N)=O`, the EC50 in test [2] is 0.034 nM; at Melanocortin receptor 3 [3], 0.26 nM; at Melanocortin receptor 4, 0.45 nM; on Melanocortin receptor 5 [1], 0.39 nM.
For the compound `CC(=O)N[C@@H](Cc1c[nH]cn1)C(=O)N[C@@H](Cc1ccccc1)C(=O)N[C@@H](CCCN=C(N)N)C(=O)N[C@H](Cc1c[nH]c2ccccc12)C(N)=O`, the EC50 came to 6620 nM at Melanocortin receptor 4 and 317 nM at Melanocortin receptor 5 [1].
`CC(=O)N[C@@H](CCC(=O)O)C(=O)N[C@@H](Cc1c[nH]cn1)C(=O)N[C@H](Cc1ccccc1)C(=O)N[C@@H](CCCN=C(N)N)C(=O)N[C@@H](Cc1c[nH]c2ccccc12)C(N)=O`: the half-maximal effective concentration (EC50) in test [2] stood at 8.94 nM; on Melanocortin receptor 3 [3] it was 15.2 nM; at Melanocortin receptor 4 it was 4.31 nM; on Melanocortin receptor 5 [1] it was 0.42 nM.
Turning to `CCCC[C@H](NC(=O)[C@H](CO)NC(=O)[C@H](Cc1ccc(O)cc1)NC(=O)[C@H](CO)NC(C)=O)C(=O)N[C@@H](CCC(=O)O)C(=O)N[C@@H](Cc1c[nH]cn1)C(=O)N[C@H](Cc1ccccc1)C(=O)N[C@@H](CCCN=C(N)N)C(=O)N[C@@H](Cc1c[nH]c2ccccc12)C(=O)NCC(=O)N[C@@H](CCCCN)C(N)=O`, the EC50 in test [2] was found to be 0.018 nM; at Melanocortin receptor 3 [3], 0.16 nM; on Melanocortin receptor 4, 0.44 nM; on Melanocortin receptor 5 [1], 0.46 nM.
Regarding `CC(=O)N[C@@H](Cc1c[nH]cn1)C(=O)N[C@H](Cc1ccccc1)C(=O)N[C@@H](CCCN=C(N)N)C(=O)N[C@@H](Cc1c[nH]c2ccccc12)C(=O)NCC(=O)N[C@@H](CCCCN)C(=O)N1CCC[C@H]1C(=O)N[C@H](C(N)=O)C(C)C`, the EC50 is 0.49 nM in test [2], 6.82 nM on Melanocortin receptor 3 [3], 0.45 nM on Melanocortin receptor 4 and 0.17 nM at Melanocortin receptor 5 [1].
On to `CCCC[C@H](NC(=O)[C@H](CO)NC(=O)[C@H](Cc1ccc(O)cc1)NC(=O)[C@H](CO)NC(C)=O)C(=O)N[C@@H](CCC(=O)O)C(=O)N[C@@H](Cc1cnc[nH]1)C(=O)N[C@H](Cc1ccccc1)C(=O)N[C@@H](CCCNC(=N)N)C(=O)N[C@@H](Cc1c[nH]c2ccccc12)C(N)=O`, for which the EC50 in test [2] turned out to be 0.036 nM; at Melanocortin receptor 3 [3], 0.29 nM; on Melanocortin receptor 4, 0.78 nM; at Melanocortin receptor 5 [1], 0.53 nM.
Take `CCCC[C@H](NC(C)=O)C(=O)N[C@@H](CCC(=O)O)C(=O)N[C@@H](Cc1cnc[nH]1)C(=O)N[C@H](Cc1ccccc1)C(=O)N[C@@H](CCCNC(=N)N)C(=O)N[C@@H](Cc1c[nH]c2ccccc12)C(=O)NCC(=O)N[C@@H](CCCCN)C(=O)N1CCC[C@H]1C(=O)N[C@H](C(N)=O)C(C)C`: the EC50 worked out at 0.021 nM in test [2], 0.11 nM at Melanocortin receptor 3 [3], 0.32 nM on Melanocortin receptor 4 and 0.46 nM on Melanocortin receptor 5 [1].
Take `CC(=O)N[C@@H](Cc1cnc[nH]1)C(=O)N[C@H](Cc1ccccc1)C(=O)N[C@@H](CCCNC(=N)N)C(=O)N[C@H](Cc1c[nH]c2ccccc12)C(N)=O`: the results for the EC50 at Melanocortin receptor 4 and at Melanocortin receptor 5 [1] were 154 nM and 61.3 nM, respectively.
On to `CC(=O)N[C@@H](Cc1c[nH]cn1)C(=O)N[C@@H](Cc1ccccc1)C(=O)N[C@@H](CCCN=C(N)N)C(=O)N[C@@H](Cc1c[nH]c2ccccc12)C(N)=O`, for which the EC50 at Melanocortin receptor 4 worked out at 2110 nM; at Melanocortin receptor 5 [1], 103 nM.
For `CC(=O)N[C@H](Cc1ccccc1)C(=O)N[C@@H](CCCN=C(N)N)C(=O)N[C@H](Cc1c[nH]c2ccccc12)C(N)=O`, the EC50 entry in test [4] was “Partial agonist”; at Melanocortin receptor 3 [3], over 100000 nM; on Melanocortin receptor 4, 11200 nM; on Melanocortin receptor 5 [1], 6880 nM.
`CC(=O)N[C@@H](Cc1ccccc1)C(=O)N[C@@H](CCCN=C(N)N)C(=O)N[C@@H](Cc1c[nH]c2ccccc12)C(N)=O` (Ac-Phe-Arg-Trp-NH2): the EC50 result at Melanocortin receptor 5 [5] was “Partial agonist”.
Take `CC(=O)N[C@@H](Cc1ccccc1)C(=O)N[C@@H](CCCNC(=N)N)C(=O)N[C@@H](Cc1c[nH]c2ccccc12)C(N)=O` (Ac-Phe-Arg-Trp-NH2): the figures for the EC50 (in test [2]; at Melanocortin receptor 3 [3]; at Melanocortin receptor 4) were 5870 nM, over 100000 nM and over 100000 nM, respectively.
With `CC(=O)N[C@H](Cc1ccccc1)C(=O)N[C@@H](CCCN=C(N)N)C(=O)N[C@@H](Cc1c[nH]c2ccccc12)C(N)=O` (Ac-[dF]-Arg-Trp-NH2), the EC50 was 4540 nM in test [2], “Partial agonist” at Melanocortin receptor 3 [6], 2320 nM at Melanocortin receptor 4 and 1660 nM at Melanocortin receptor 5 [1].

For the origin of these results see ChEMBL document CHEMBL1134521, “Characterization of melanocortin NDP-MSH agonist peptide fragments at the mouse central and peripheral melanocortin receptors” (J Med Chem, 2001).
